Experimental data of several laboratories.
Each line is one published result; the experiments were not run side by side. pIC50, pKd, pKi: −log10 of the molar value.
ACHE: Acetylcholinesterase (ACHE, Homo sapiens, UniProt P22303)
Sialidase-2: Sialidase-2 (Homo sapiens, UniProt Q9Y3R4)
FABP4: Fatty acid-binding protein, adipocyte (FABP4, Homo sapiens, UniProt P15090)

Compound | target | assay | system | conditions | measurement | result
O=c1cc(CSc2ccc(N=Cc3ccc(Br)cc3)cc2)occ1O | ACHE | enzyme activity, inhibitor | – | – | pKi | 6.04
CCCCOP(=O)(O)C(C)=O | 1-deoxy-D-xylulose-5-phosphate synthase (dxs, Escherichia coli, UniProt P77488) | enzyme activity, inhibitor | – | – | pKi | 5.52
CC1=C(CO)C(=O)O[C@@H]([C@@H](C)[C@H]2CC[C@H]3[C@@H]4C[C@H]5O[C@]56[C@@H](O)C=CC(=O)[C@]6(C)[C@H]4CC[C@]23C)C1 | Importin subunit beta-1 (KPNB1, Homo sapiens, UniProt Q14974, C158A) | binding, MST | – | – | pKd | 4.04
CC(C)(C)CN[C@H]1[C@H]([C@H](O)[C@H](O)CO)OC(C(=O)O)=C[C@@H]1O | Sialidase-2 | enzyme activity, inhibitor | – | – | pIC50 | 3.92
O=C(O)C(F)(F)C(F)(F)C(F)(F)C(F)(F)C(F)(F)C(F)(F)C(F)(F)C(F)(F)C(F)(F)F | FABP4 | ligand displacement, fluorescence | – | – | pKi | 5.87
Cc1c(-c2cccnc2)c2ccccc2n1CCCCC(=O)O | FABP4 | ligand displacement, fluorescence | – | – | pKd | 5.49
Cn1c(=O)n(CCCCN2CCC3(CC2)OCc2ccccc23)c2ccccc21 | Transporter (Slc6a2, Rattus norvegicus, UniProt Q63380) | ligand displacement, radioligand | – | cell membranes | pKi | 6.63
CC(C)c1cc2c(c(O)c1O)[C@@]13CCCC(C)(C)[C@@H]1[C@H](OC3=O)[C@H]2O | ACHE | enzyme activity, inhibitor | – | – | pKi | 9.64
CC(=O)c1c(C)c2cnc(Nc3ccc(C4CCN(CCS(C)(=O)=O)CC4)cn3)nc2n(C2CCCC2)c1=O | Cytochrome P450 2C8 (CYP2C8, Homo sapiens, UniProt P10632) | enzyme activity, inhibitor | human, liver microsomes | – | pIC50 | < 5.00
O=C(O)C(F)(F)C(F)(F)C(F)(F)C(F)(F)C(F)(F)C(F)(F)C(F)(F)F | FABP4 | ligand displacement, fluorescence | – | – | pKi | 5.74
CC(C)c1cc2c(c(O)c1O)[C@@]1(C(=O)O)CCCC(C)(C)[C@@H]1CC2 | ACHE | enzyme activity, inhibitor | – | – | pKi | 9.24
Cc1cn([C@H]2[C@H]([C@H](O)[C@H](O)CO)OC(C(=O)O)=C[C@@H]2O)nn1 | Sialidase-2 | enzyme activity, inhibitor | – | – | pIC50 | 4.10
Cc1ccccc1C=Nc1ccc(SCc2cc(=O)c(O)co2)cc1 | ACHE | enzyme activity, inhibitor, Ellman | – | – | pIC50 | 5.28
